Drawing on ChEMBL document CHEMBL1155581, “A-Type proanthocyanidin trimers from cranberry that inhibit adherence of uropathogenic P-fimbriated Escherichia coli” (J Nat Prod, 2000), this text covers Activity for six molecules.

Active and inactive are the calls of the source. The rule behind the calls is not given here.

Type in all cases: functional, organism-based
Experiment [1] deals with Escherichia coli. Put plainly: Antiadherent activity against P-fimbriated Escherichia coli in human erythrocyte assessed as suppression of agglutination using latex beads coated with P receptor analogue at 0.3 mg/ml. In outline: (§1)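 Uropathogenic P-fimbriated E. coli from patient urine, grown in tryptose broth 16 h at 37 °C, then overnight on CFA plates. Washed cells at 5 × 10^8/mL in PBS pH 7.0. Compounds in PBS neutralized with 1 N NaOH, 2-fold serial dilutions, 30 µL with 10 µL bacteria for 10 min at RT with shaking. 3% A1 Rh+ human RBCs or P-receptor-coated latex beads added separately, 20 min RT. Agglutination suppression scored microscopically (+/−).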

The test system of experiment [2] is Escherichia coli. Put plainly: Antiadherent activity against P-fimbriated Escherichia coli in human erythrocyte assessed as suppression of agglutination using latex beads coated with P receptor analogue at 0.15 mg/ml. In a few lines: as §1
For experiment [3], the system named is Escherichia coli. Put plainly: Antiadherent activity against P-fimbriated Escherichia coli in human erythrocyte assessed as suppression of agglutination using latex beads coated with P receptor analogue at 2.4 mg/ml. In outline: as §1
Experiment [4] relates to Escherichia coli. Put plainly: Antiadherent activity against P-fimbriated Escherichia coli in human erythrocyte assessed as suppression of agglutination using latex beads coated with P receptor analogue at 0.6 mg/ml. In a few lines: as §1
The test system of experiment [5] is Escherichia coli. The experiment is described as follows: Antiadherent activity against P-fimbriated Escherichia coli in human erythrocyte assessed as suppression of agglutination using latex beads coated with P receptor analogue at 1.2 mg/ml. In a few lines: as §1

With `Oc1cc(O)c2c(c1)O[C@@]1(c3ccc(O)c(O)c3)Oc3cc(O)c4c(c3[C@@H]2[C@H]1O)O[C@H](c1ccc(O)c(O)c1)[C@H](O)C4`, the result in experiment [1], in experiment [2], in experiment [4] and in experiment [5] was inactive. The result in experiment [3] was Active.
With `Oc1cc(O)c2c(c1)O[C@H](c1ccc(O)c(O)c1)[C@H](O)[C@H]2c1c(O)cc(O)c2c1O[C@@]1(c3ccc(O)c(O)c3)Oc3cc(O)c4c(c3[C@@H]2[C@H]1O)O[C@H](c1ccc(O)c(O)c1)[C@H](O)C4`, the outcome in experiment [1] and in experiment [2] was inactive. For the same molecule, the outcome in experiment [3], in experiment [4] and in experiment [5] was Active.
For the molecule `Oc1cc(O)c2c(c1)O[C@H](c1ccc(O)c(O)c1)[C@H](O)[C@H]2c1c(O)cc(O)c2c1O[C@H](c1ccc(O)c(O)c1)[C@H](O)C2`, the result in experiment [1], in experiment [2], in experiment [3], in experiment [4] and in experiment [5] was inactive.
On to `Oc1cc(O)c2c(c1)O[C@@]1(c3ccc(O)c(O)c3)Oc3cc(O)c4c(c3[C@@H]2[C@H]1O)O[C@H](c1ccc(O)c(O)c1)[C@H](O)[C@H]4c1c(O)cc(O)c2c1O[C@H](c1ccc(O)c(O)c1)[C@H](O)C2` [CINNAMTANNIN B1], for which the outcome in experiment [1], in experiment [3], in experiment [4] and in experiment [5] was Active. Besides, in experiment [2], the Activity result is reported as “Not Active”.
Consider `Oc1cc(O)c2c(c1)O[C@H](c1ccc(O)c(O)c1)[C@H](O)C2`, for which the outcome in experiment [1], in experiment [2], in experiment [3], in experiment [4] and in experiment [5] was inactive.
For the molecule `Oc1cc(O)c2c(c1)O[C@H](c1ccc(O)c(O)c1)[C@H](O)[C@H]2c1c(O)cc2c(c1O)[C@@H]1c3c(cc(O)c4c3O[C@H](c3ccc(O)c(O)c3)[C@H](O)C4)O[C@](c3ccc(O)c(O)c3)(O2)[C@@H]1O`, the outcome in experiment [1], in experiment [3], in experiment [4] and in experiment [5] was Active. Further, in experiment [2], the outcome was inactive.
